Test results as given in PMC3329872 (Bioorganic & medicinal chemistry letters, 2012).
Where “and” joins values, the source holds several entries; their conditions need not be identical. Equal entries are not always repeated. Entries after “also recorded” stand apart in the source; their conditions may differ. Where two headings read alike, the source gives them in different places.

Assays:
trypsin = target: T1, trypsin (Bos taurus, UniProt P00760); assay: Trypsin enzymatic inhibition assay; type: biochemical
T1 sequence (P00760 24-246): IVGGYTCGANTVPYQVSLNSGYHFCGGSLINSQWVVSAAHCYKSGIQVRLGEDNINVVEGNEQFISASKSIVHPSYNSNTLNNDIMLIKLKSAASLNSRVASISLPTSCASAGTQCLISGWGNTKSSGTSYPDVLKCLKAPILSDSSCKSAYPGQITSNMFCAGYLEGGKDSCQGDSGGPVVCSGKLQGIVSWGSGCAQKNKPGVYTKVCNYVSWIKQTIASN
Summary of the method: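 Chromogenic substrate level was chosen from the Km determination. Rate of absorbance change at 405 nm was recorded immediately after enzyme addition. Velocities at various inhibitor concentrations were fitted to a 4-parameter logistic equation.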

U87 glioma cells = assay: Cell death assay: lactate dehydrogenase; type: cell-based; settings: LDH assay, human U87 glioma cells; concentration and time given in the cell
Summary of the method: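 U87 glioma cells plated at ten thousand per well and exposed to test compound for 24–48 h at 37°C, 5% CO2. Cell death read as cytosolic LDH released from dying cells, measured with a commercial LDH kit per the manufacturer's protocol.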

plasmin [1] = target: T2, plasmin (Homo sapiens, UniProt P00747); assay: Plasmin enzymatic inhibition assay; type: biochemical
T2 sequence (P00747 581-810 limits assumed, species assumed): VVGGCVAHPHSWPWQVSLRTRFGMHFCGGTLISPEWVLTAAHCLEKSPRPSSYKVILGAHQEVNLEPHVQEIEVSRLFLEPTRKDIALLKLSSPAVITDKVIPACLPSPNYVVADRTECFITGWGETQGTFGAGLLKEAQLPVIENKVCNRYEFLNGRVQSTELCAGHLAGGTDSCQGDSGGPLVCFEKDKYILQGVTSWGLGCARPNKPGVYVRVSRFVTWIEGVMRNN
T2 sequence (P00747 97-580 partner limits assumed, species assumed): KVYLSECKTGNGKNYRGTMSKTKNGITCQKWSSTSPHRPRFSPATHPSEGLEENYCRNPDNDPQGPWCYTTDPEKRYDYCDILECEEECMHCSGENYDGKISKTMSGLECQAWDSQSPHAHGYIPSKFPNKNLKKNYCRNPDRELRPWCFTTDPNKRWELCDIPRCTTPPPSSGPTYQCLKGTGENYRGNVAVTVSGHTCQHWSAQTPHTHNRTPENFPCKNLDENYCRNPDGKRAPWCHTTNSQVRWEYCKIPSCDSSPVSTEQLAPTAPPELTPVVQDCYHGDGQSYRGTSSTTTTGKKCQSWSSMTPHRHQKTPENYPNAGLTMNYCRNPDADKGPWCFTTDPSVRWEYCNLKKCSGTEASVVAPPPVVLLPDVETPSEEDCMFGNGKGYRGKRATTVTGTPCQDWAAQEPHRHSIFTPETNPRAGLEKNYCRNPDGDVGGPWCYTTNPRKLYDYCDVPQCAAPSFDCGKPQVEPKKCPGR

plasmin [2] = target: T2, plasmin; settings: read-out: plasmin IC50; cited from earlier work
[3] = tested on: human malignant glioma cells; settings: cited from earlier work
tPA = tPA (Homo sapiens, UniProt P00750); settings: read-out: tPA IC50; cited from earlier work
tPA, sequence (P00750 36-562, species assumed): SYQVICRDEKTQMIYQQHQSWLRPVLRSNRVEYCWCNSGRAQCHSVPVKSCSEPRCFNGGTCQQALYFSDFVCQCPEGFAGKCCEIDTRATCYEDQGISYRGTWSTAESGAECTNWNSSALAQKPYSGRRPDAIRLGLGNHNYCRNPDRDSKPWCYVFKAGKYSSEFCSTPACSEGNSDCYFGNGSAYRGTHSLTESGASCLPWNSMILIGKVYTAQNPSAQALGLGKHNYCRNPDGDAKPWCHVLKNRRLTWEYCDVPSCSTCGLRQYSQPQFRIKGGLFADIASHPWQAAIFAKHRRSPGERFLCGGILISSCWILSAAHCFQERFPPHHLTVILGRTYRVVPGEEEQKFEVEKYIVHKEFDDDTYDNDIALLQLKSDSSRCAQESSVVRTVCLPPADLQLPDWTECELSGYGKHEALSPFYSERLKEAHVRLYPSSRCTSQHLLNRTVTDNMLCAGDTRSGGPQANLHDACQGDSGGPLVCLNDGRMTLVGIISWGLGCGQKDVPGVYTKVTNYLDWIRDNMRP

[4] = read-out: Plasmin IC50, 22°C, pH 7.4, substrate tosyl-Gly-Pro-Lys-pNA

Row | SMILES | IC50 (trypsin) | Cytoxicity (U87 glioma cells) | IC50 (plasmin [1]; [4]) | IC50 (plasmin [1]) | IC50 (plasmin [2]) | concentration causing caspase-independent, non-apoptotic cell death [3] | IC50 (tPA)
1 | NC(N)=NC(=O)c1ncc(NCC(=O)O)nc1N [Compound 1-H] | > 250 µM | Not cytotoxic |  |  |  |  | 
2 | N=C(N)NC(=O)c1nc(Cl)c(NCC(=O)O)nc1N [Compound 1] | > 250 µM | do not demonstrate glioma cytotoxicity; also recorded: Not cytotoxic |  |  |  |  | 
3 | N=C(N)c1ncc(NCC(=O)O)nc1N [Compound 2-H] | > 250 µM | Not cytotoxic |  |  |  |  | 
4 | N=C(N)c1nc(Cl)c(NCC(=O)O)nc1N [Compound 2] | > 250 µM | do not demonstrate glioma cytotoxicity; also recorded: Not cytotoxic | > 250 µM |  |  |  | 
5 | N/C(=N\O)c1nc(Cl)c(NCC(=O)OCc2ccccc2)nc1N [Compound 7] | > 250 µM | Not cytotoxic |  |  |  |  | 
6 | N/C(=N\O)c1ncc(NCC(=O)O)nc1N [Compound 8-H] | > 250 µM | Not cytotoxic |  | 230 µM |  |  | 
7 | N/C(=N\O)c1nc(Cl)c(NCC(=O)O)nc1N [Compound 8] | > 250 µM | Not cytotoxic |  |  |  |  | 
8 | N=C(N)c1nc(Cl)c(NCC(=O)OCc2ccccc2)nc1N [Compound 11] | > 250 µM | cytotoxic and 50% cytotoxic at 250μM by 72h |  |  |  |  | 
9 | NC(=O)c1nc(Cl)c(NCC(=O)OCc2ccccc2)nc1N [Compound 12] | > 250 µM | Not cytotoxic | > 150 µM |  |  |  | 
10 | NC(N)=NC(=O)c1nc(Cl)c(NCC(=O)OCc2ccccc2)nc1N [Compound 14] | > 250 µM | cytotoxic and 50% cytotoxic at 100μM by 24h |  |  |  |  | 
11 | N=C(N)NC(=O)c1nc(Cl)c(N)nc1N [amiloride, 3,5 diamino-6-chloro-N-(diaminomethylene) pyrazinecarboximide] | > 250 µM | 50% cytotoxic at 250μM by 24h |  |  | > 1000 µM | ~ 200 μM | > 1000 µM
